# Results reported in ChEMBL document CHEMBL2311516, “Structure-activity relationship studies of argiotoxins: selective and potent inhibitors of ionotropic glutamate receptors” (J Med Chem, 2013).
# pIC50: −log10 of the molar value.
# Legend:
# Rattus norvegicus [1] = species on record: Rattus norvegicus; assay: Selectivity ratio of IC50 for rat GluA1 receptor flip form to IC50 for rat GluN1/2A receptor
# In short: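 Ratio IC50(GluA1)/IC50(GluN1/2A), each IC50 from composite dose−response data of 5 to 10 oocytes in two-electrode voltage clamp. GluA1_i driven by 300 μM glutamate; GluN1/2A driven by 100 μM glutamate plus 100 μM glycine; antagonist coapplied.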
# [2] = molecular target: Glutamate NMDA receptor; Grin1/Grin2a (Rattus norvegicus, UniProt P35439+Q00959); assay: Inhibition of rat GluN1/2A receptor expressed in Xenopus laevis oocyte assessed as glutamate and glycine-induced current at holding potentials from -80 to -40 mV by two electrode voltage clamp analysis
# In short: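 Oocytes injected with 25 nL GluN1/N2A cRNA (1:1, 0.05 ng/nL), held at 17 °C in Barth's medium with gentamicin, recorded 3−6 days later by two-electrode voltage clamp in frog Ringer's. Current evoked by 100 μM L-glutamate plus 100 μM glycine, antagonist coapplied at rising levels; holding potentials −40, −60, −80 mV. IC50 from logistic fit, triplicate curves.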
# Glutamate receptor 1 = Glutamate receptor 1 (Rattus norvegicus, UniProt P19490); assay: Inhibition of rat GluA1 receptor flip form expressed in Xenopus laevis oocyte assessed as glutamate-induced current at holding potentials from -80 to -40 mV by two electrode voltage clamp analysis
# In short: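 Oocytes injected with 25 nL GluA1_i cRNA (1 ng/nL), kept at 17 °C in Barth's medium with gentamicin, recorded 3−6 days later under two-electrode voltage clamp in frog Ringer's superfusion. Current evoked by 300 μM L-glutamate, then increasing antagonist coapplied with agonist; holding potentials −40, −60, −80 mV. Per-oocyte logistic fit for IC50, triplicate curves.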
# Rattus norvegicus [3] = species on record: Rattus norvegicus; assay: Selectivity ratio of IC50 for rat GluN1/2A receptor to IC50 for rat GluA1 receptor flip form
# In short: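 Ratio IC50(GluN1/2A)/IC50(GluA1), each IC50 from composite dose−response data of 5 to 10 oocytes in two-electrode voltage clamp. GluA1_i driven by 300 μM glutamate; GluN1/2A driven by 100 μM glutamate plus 100 μM glycine; antagonist coapplied.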
# Glutamate NMDA receptor; Grin1/Grin2a, sequence (Q00959 whole entry, other chains not shown): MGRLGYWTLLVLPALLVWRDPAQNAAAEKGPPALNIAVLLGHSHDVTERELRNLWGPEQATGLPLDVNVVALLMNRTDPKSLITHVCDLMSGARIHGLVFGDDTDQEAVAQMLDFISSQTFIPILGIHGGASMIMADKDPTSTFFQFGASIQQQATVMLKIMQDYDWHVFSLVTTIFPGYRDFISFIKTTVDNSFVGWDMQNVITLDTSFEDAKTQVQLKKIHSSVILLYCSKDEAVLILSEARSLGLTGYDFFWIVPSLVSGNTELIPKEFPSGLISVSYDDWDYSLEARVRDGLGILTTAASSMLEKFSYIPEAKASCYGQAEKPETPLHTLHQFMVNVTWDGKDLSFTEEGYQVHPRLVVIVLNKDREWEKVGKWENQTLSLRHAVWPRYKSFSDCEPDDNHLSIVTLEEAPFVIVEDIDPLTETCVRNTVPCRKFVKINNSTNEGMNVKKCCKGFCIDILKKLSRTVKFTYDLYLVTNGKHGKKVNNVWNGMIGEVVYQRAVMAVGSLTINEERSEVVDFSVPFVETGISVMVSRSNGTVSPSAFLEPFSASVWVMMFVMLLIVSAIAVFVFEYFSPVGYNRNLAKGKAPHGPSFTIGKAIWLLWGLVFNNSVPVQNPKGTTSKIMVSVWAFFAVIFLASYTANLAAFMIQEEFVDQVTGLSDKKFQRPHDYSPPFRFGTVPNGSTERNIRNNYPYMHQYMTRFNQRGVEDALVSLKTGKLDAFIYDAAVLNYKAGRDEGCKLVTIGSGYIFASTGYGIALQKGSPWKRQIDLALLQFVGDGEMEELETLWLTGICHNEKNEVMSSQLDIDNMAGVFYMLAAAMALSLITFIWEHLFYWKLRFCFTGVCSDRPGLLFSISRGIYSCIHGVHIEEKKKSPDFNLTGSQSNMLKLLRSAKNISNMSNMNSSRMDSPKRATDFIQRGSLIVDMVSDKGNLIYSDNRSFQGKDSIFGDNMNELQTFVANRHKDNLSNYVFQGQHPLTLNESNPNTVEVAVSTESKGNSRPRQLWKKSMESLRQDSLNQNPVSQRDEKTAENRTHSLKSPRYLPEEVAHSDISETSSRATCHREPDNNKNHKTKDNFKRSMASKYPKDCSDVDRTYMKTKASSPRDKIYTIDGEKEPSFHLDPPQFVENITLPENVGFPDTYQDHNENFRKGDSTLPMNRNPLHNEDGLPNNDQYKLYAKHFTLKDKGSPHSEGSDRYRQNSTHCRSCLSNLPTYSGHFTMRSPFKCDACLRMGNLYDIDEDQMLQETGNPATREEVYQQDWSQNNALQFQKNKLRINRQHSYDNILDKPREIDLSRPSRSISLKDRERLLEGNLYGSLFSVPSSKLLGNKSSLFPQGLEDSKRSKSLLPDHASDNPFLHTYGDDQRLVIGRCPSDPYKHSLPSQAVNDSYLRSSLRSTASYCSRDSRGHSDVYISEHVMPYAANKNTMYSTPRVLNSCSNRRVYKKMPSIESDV
# Glutamate receptor 1, sequence (P19490 whole entry, the tested form may be a part): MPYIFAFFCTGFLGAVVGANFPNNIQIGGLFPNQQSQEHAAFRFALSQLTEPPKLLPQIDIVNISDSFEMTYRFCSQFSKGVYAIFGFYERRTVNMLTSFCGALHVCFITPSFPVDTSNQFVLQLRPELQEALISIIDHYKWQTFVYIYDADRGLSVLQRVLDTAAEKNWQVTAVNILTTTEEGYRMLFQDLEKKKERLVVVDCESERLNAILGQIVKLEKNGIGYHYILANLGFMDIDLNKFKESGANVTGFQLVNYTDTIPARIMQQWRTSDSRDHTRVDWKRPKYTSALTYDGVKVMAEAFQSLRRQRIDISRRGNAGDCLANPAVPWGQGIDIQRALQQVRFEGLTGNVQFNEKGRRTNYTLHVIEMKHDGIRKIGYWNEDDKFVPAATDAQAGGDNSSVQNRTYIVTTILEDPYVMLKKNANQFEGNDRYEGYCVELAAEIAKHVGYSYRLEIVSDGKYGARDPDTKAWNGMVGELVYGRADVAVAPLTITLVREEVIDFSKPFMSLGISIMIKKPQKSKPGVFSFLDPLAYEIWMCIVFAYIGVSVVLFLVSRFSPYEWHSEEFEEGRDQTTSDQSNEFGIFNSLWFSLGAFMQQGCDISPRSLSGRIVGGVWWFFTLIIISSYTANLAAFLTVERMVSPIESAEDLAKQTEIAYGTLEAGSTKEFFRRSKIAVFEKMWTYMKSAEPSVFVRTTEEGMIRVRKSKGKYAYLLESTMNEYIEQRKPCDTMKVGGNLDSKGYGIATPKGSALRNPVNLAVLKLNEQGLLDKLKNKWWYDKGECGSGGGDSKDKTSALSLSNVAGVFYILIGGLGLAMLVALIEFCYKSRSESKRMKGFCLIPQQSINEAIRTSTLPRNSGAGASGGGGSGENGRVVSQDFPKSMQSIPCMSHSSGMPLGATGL
SMILES,Ratio IC50 (Rattus norvegicus [1]),pIC50 [2],pIC50 (Glutamate receptor 1),Ratio IC50 (Rattus norvegicus [3])
N=C(N)NCCC[C@H](N)C(=O)NCCCNCCCNCCCCCNC(=O)[C@H](CC(N)=O)NC(=O)Cc1ccc(O)cc1O,8,8.00,,
NC(=O)C[C@H](NC(=O)Cc1ccc(O)cc1O)C(=O)NCCCCCCCCCNCCCNC(=O)[C@@H](N)CCCN=C(N)N,,7.85,6.34,
NC(=O)C[C@H](NC(=O)Cc1ccc(O)cc1O)C(=O)NCCCCCCCNCCCCCNC(=O)[C@@H](N)CCCN=C(N)N,,7.77,6.93,
N=C(N)NCC[C@@H](N)C(=O)NCCCCCNCCCCCCCNC(=O)[C@H](CC(=O)O)NC(=O)Cc1ccc(O)cc1O,0.07,5.65,6.78,13
N=C(N)NCCC[C@H](N)C(=O)NCCCCCNCCCCCCCNC(=O)[C@H](CC(N)=O)NC(=O)Cc1ccc(O)cc1O,7,,,
N=C(N)NCCC[C@H](N)C(=O)NCCCCCCCCNCCCCNC(=O)[C@H](CC(N)=O)NC(=O)Cc1ccc(O)cc1O,0.08,6.64,7.72,12
N=C(N)NCCC[C@H](N)C(=O)NCCCCCCCCCNCCCNC(=O)[C@H](CC(N)=O)NC(=O)Cc1ccc(O)cc1O,< 0.06,< 5.52,6.77,< 0.06
N=C(N)NCCC[C@H](N)C(=O)NCCCCCCCNCCCCCNC(=O)[C@H](CC(N)=O)NC(=O)Cc1ccc(O)cc1O,0.09,6.07,7.11,11
N=C(N)NCCC[C@H](N)C(=O)NCCCCCCNCCCCCCNC(=O)[C@H](CC(N)=O)NC(=O)Cc1ccc(O)cc1O,2,7.68,7.34,
N=C(N)NCCC[C@H](N)C(=O)NCCCCNCCCCCCCCNC(=O)[C@H](CC(N)=O)NC(=O)Cc1ccc(O)cc1O,10,,,
NC(=O)C[C@H](NC(=O)Cc1ccc(O)cc1O)C(=O)NCCCCCCCCNCCCCNC(=O)[C@@H](N)CCCN=C(N)N,,8.10,7.08,
N=C(N)NCCC[C@H](N)C(=O)NCCCNCCCCCCCCCNC(=O)[C@H](CC(N)=O)NC(=O)Cc1ccc(O)cc1O,32,,,
N=C(N)NCC[C@@H](N)C(=O)NCCCCCNCCCCCCCNC(=O)[C@@H](NC(=O)Cc1ccc(O)cc1O)c1c[nH]c2ccccc12,3.4,,,
